Results taken from ChEMBL document CHEMBL2062473, “Laurene-type sesquiterpenes from the Red Sea red alga Laurencia obtusa as potential antitumor-antimicrobial agents” (2012).
Values after ≈ are worked out from the molar mass of the structure shown. Active and inactive are the calls of the source. No cut-off for these calls is given here.

tested on: Candida albicans; assay: Antifungal activity against Candida albicans after 48 hrs by microtiter broth dilution method; type: functional; conditions: not given
How it was run: (§1)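 Fungi were grown 24 h at 37 C under 5% CO2 in YPD (1% yeast, 2% peptone, 2% dextrose), then diluted 1:100 in saline and 1:100 in YPD to about 1000 CFU per inoculum. Inocula were added to two-fold serial dilutions in 96-well broth, with drug-free growth and sterility controls. Plates were incubated 48 h at 37 C under 5% CO2. MIC was the lowest concentration without visible turbidity.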

Going from CC(=O)N1CCN(c2ccc(OCC3COC(Cn4ccnc4)(c4ccc(Cl)cc4Cl)O3)cc2)CC1 (centres undefined) [KETOCONAZOLE] to CC1=C(C)[C@@](C)(c2ccc(CO)cc2)CC1, the MIC rises from 40 mg/L (≈ 75.3 µM) to 2000 mg/L (≈ 9250 µM) (50-fold).

Going from CC1=C(C)[C@@](C)(C2=CCC(CO)=CC2)CC1 to CC1=C(C)[C@@](C)(c2ccc(C=O)cc2)CC1 [ISOLAURELDEHYDE], the MIC falls from 120 mg/L (≈ 550 µM) to 70 mg/L (≈ 327 µM) (1.7-fold).

tested on: Staphylococcus aureus; assay: Antibacterial activity against Staphylococcus aureus ATCC 29213 by two fold serial dilution technique; type: functional; conditions: not given
How it was run: (§2)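 Compounds first screened by disk diffusion. Those giving inhibition zones above 15 mm were then tested for bacteriostatic MIC by two-fold serial dilution.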

First: CC1=C(C)[C@@](C)(c2ccc(CO)cc2)CC1
Second: CC1=C(C)[C@@](C)(c2ccc(C=O)cc2)CC1 [ISOLAURELDEHYDE]
The MIC of the first is 1.9-fold higher: 52 mg/L (≈ 240 µM) for the first, 27 mg/L (≈ 126 µM) for the second.

With CC1=C(C)[C@@](C)(C2=CCC(CO)=CC2)CC1 the MIC was 31 mg/L (≈ 142 µM).

tested on: Pseudomonas aeruginosa; assay: Antibacterial activity against Pseudomonas aeruginosa ATCC […] by two fold serial dilution technique; type: functional, organism-based; conditions: not given; how it was run: as §2

In the case of CC1=C(C)[C@@](C)(c2ccc(CO)cc2)CC1, the MIC is reported as “inactive”.
For CC1=C(C)[C@@](C)(C2=CCC(CO)=CC2)CC1, the MIC was “inactive”.
With CC1=C(C)[C@@](C)(c2ccc(C=O)cc2)CC1 [ISOLAURELDEHYDE] the MIC was “inactive”.

tested on: not listed separately; assay: Cytotoxicity against mouse EAC at 25 to 100 uM after 2 hrs by trypan blue staining based hemocytometer analysis; type: functional, Ehrlich; conditions: not given
How it was run: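 Ehrlich ascites cells were aspirated aseptically from a donor animal's peritoneal fluid and kept in RPMI 1640 with 10% FBS. Cells were exposed to compounds at three levels (100, 50, 25) prepared in DMSO/RPMI-1640 for 2 h at 37 C in humidified 5% CO2. Viability was scored by trypan blue exclusion on a hemocytometer; untreated control viability exceeded 95%.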

First: CC1=C(C)[C@@](C)(C2=CCC(CO)=CC2)CC1
Second: CC1=C(C)[C@@](C)(c2ccc(C=O)cc2)CC1 [ISOLAURELDEHYDE]
The Activity of the first is lower: 79.9% for the first, 83.1% for the second.

tested on: Aspergillus fumigatus; assay: Antifungal activity against wild type Aspergillus fumigatus Af293 after 48 hrs by microtiter broth dilution method; type: functional; conditions: Af293, 48 h; how it was run: as §1

First: CC(=O)N1CCN(c2ccc(OCC3COC(Cn4ccnc4)(c4ccc(Cl)cc4Cl)O3)cc2)CC1 (centres undefined) [KETOCONAZOLE]
Second: CC1=C(C)[C@@](C)(c2ccc(CO)cc2)CC1
The MIC of the first is 50-fold lower: 40 mg/L (≈ 75.3 µM) for the first, 2000 mg/L (≈ 9250 µM) for the second.

Going from CC1=C(C)[C@@](C)(C2=CCC(CO)=CC2)CC1 to CC1=C(C)[C@@](C)(c2ccc(C=O)cc2)CC1 [ISOLAURELDEHYDE], the MIC falls from 200 mg/L (≈ 916 µM) to 100 mg/L (≈ 467 µM) (2-fold).

tested on: Bacillus subtilis; assay: Antibacterial activity against Bacillus subtilis ATCC 6633 by two fold serial dilution technique; type: functional; conditions: not given; how it was run: as §2

CC1=C(C)[C@@](C)(c2ccc(CO)cc2)CC1 and CC1=C(C)[C@@](C)(c2ccc(C=O)cc2)CC1 [ISOLAURELDEHYDE] are within 1.5-fold of each other in MIC: 46 mg/L (≈ 213 µM) for the first, 35 mg/L (≈ 163 µM) for the second.

CC1=C(C)[C@@](C)(C2=CCC(CO)=CC2)CC1 gave an MIC of 39 mg/L (≈ 179 µM).
